Bioassay records from PubChem BioAssay.
Diaph act CS: activates diaphorase or chemically reduces, flagging diaphorase assay artifacts. Diaphorase/resazurin coupled assay, resorufin fluorescence, 16 min; hits give high values; 1 = vehicle wells, 0 = NADH-free wells. activation factor at 20 µM. 190,000 compounds, 0.005% hits. AID 1229;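 active = diaphorase activity raised at least twofold by the compound at 20 µM; inactive = activation factor below 2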
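Test system: Clostridium kluyveri diaphorase, purified enzyme. Buffer or medium: 50 mM HEPES pH 7.4 buffer plus MgCl2 and Tween 20. Also added: 0.114 mM NADH and 0.1 mM resazurin, final amounts. Dosing: compound 20 µM once, DMSO 1%. Schedule: 16 min enzyme reaction, ambient temperature. Detection: fluorescence of resorufin, 544 nm excitation, 590 nm emission.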
PMI act: activators of human phosphomannose isomerase; activation factor at 20 µM; 190,000 compounds, 0.005% hits; purified human PMI, coupled resazurin fluorescence, 20 min; hits give high values; 1 = vehicle control, 0 substrate-free wells;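 active = activation factor of 2 or more at 20 µM, relative to plate controls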
Diaphorase inh: inhibits diaphorase or chemically oxidizes, flagging diaphorase assay artifacts; diaphorase resazurin-to-resorufin fluorescence, NADH, 16 min; bacterial (C. kluyveri) enzyme, not human; inhibition, % at 20 µM; 190,000 compounds, 0.69% hits; AID 1217;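 active = primary screen inhibition at 20 µM above a set limit, cut at about 50% in these data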
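Test system: Clostridium kluyveri diaphorase enzyme / Quantity: diaphorase at 0.14 U/mL in enzyme working solution / Incubation: 16-min room-temperature incubation before reading / Benchmarks: NADH-free wells as positive control, DMSO-only neutral wells / Signal: resorufin fluorescence 544/590 nm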
PMI act hi M6P: increases human PMI activity with near-saturating mannose 6-phosphate; P34949; activation factor at 20 µM; coupled PMI enzyme assay, resazurin fluorescence, 20 min; hits give high values; 1 = untreated enzyme, 0 = substrate-free blank; 190,000 compounds, 0.34% hits;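 active = activation factor of 2 or more at 20 µM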
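Material: human phosphomannose isomerase with PGI, G6PDH, diaphorase coupling enzymes; amount: PMI at 15 ng/mL final; also added: Mannose-6-phosphate 1.0 mM (near-saturating) plus 0.22 mM NADP+; incubation: enzyme reaction with compound 20 min at room temperature; signal: resorufin fluorescence (Ex 544/Em 590 nm) from resazurin via diaphorase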
G6PDH counter: inhibits Leuconostoc G6PDH, flagging false hits in G6PDH-based assays; Purified L. mesenteroides G6PDH, diaphorase/resazurin coupled fluorescence, 45 min; 200,000 compounds, 0.12% hits; inhibition, % at 5 µM; AID 1020; in the data active = inhibition above about 50%
ROMK mod: human ROMK K+ channel modulation, primary screen; P48048; Tet-inducible ROMK, thallium flux fluorescence; actives lie on both sides; B-score at 10 µM; 130,000 compounds, 2% hits; AID 1918;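 active = signal ratio slope over the read window, or its plate-corrected B-score, at least 3 SD from the plate mean, either direction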;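 also: B-score of the F/F0 ratio slope over 7 to 12 s after thallium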
Target sequence (P48048 whole entry, looked up): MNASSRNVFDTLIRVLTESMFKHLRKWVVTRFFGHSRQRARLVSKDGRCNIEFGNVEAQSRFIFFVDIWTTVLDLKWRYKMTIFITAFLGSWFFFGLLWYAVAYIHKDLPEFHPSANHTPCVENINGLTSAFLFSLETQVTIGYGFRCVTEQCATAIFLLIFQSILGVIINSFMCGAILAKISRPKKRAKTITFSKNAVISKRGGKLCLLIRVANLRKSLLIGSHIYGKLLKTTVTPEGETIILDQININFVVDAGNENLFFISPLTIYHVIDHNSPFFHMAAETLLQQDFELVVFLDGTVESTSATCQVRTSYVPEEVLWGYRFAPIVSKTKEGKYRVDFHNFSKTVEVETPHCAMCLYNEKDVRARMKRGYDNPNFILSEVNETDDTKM
ROMK hit retest: retested hit modulating human ROMK potassium channel. ROMK thallium flux, fluorescence ratio; hits give low values. normalized thallium flux (F/F0 slope) at 10 µM. AID 1917. shares compounds with ROMK mod. 3,000 compounds, 54% hits;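 active = Flux at 10 µM at least 3 SD below or above vehicle control mean in one or both replicates; inconclusive = no clear call, values can overlap the other calls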
Hits are given with their value; – = inactive; ? = inconclusive; · = no result shown. Rows were chosen to be rich in hits. Some 2.2% of all compounds tested hit in one or more screens of this group.

SMILES | Diaph act CS | PMI act | Diaphorase inh | PMI act hi M6P | G6PDH counter | ROMK mod | ROMK hit retest
O=c1c2ccccc2sn1-c1nccs1 | – | – | 51 | – | – | -3.7 | –
CCN(CC)CCNC(=O)c1[nH]c2ccc(OCc3ccccc3)cc2c1C | – | – | – | – | – | -5 | 0.063
CC(/C=C/C=C/c1ccccc1)=N\NC(=O)c1cccnc1 | – | – | – | 2.1 | – | · | ·
COc1ccc(OCC(O)CN2CCN(c3ccccc3)CC2)cc1 (centres undefined) | – | – | – | – | – | – | ·
COc1ccccc1CN1C[C@@H]2C[C@@H](C3=Cc4cc(Cl)ccc4OC3)N3CCC[C@@]23C1=O | – | – | – | – | – | -3.2 | 0.065
Cc1ccc(-n2c(C)cc(C3N=C(N)Nc4nc5ccccc5n43)c2C)c(C)c1 (centres undefined) | – | – | – | – | – | · | 0.047
CCOC(=O)Cc1csc(NC(=O)/C=C\c2ccccc2Cl)n1 | – | – | – | – | – | – | ·
CC1CCCN(c2ccc([N+](=O)[O-])cc2C(=O)c2ccccc2)C1 (centres undefined) | – | – | – | – | – | – | –
Clc1ccc(-c2nn3c(-c4ccccc4)nnc3s2)cc1 | – | – | – | – | – | · | ·
CN(C)CCNC(=O)/C(=C/c1ccc(-c2cccc([N+](=O)[O-])c2)o1)NC(=O)c1ccccc1 | – | – | – | – | – | -4.47 | 0.0528
CCc1c(C)sc(NC(=O)c2noc(C)c2[N+](=O)[O-])c1C#N | – | – | – | – | – | – | ·
O=C(Nc1cccnc1)c1ccc(Cl)c(S(=O)(=O)N2CCCCCC2)c1 | – | – | – | – | – | · | ?
CCOC(=O)c1cnc2c(cnn2C)c1NCCCn1ccnc1 | – | – | – | – | – | -2.94 | –
CCOC(=O)c1c(C)n(C)c2ccc(OC)c(NC(=O)CCN3CCC(Cc4ccccc4)CC3)c12 | · | · | · | · | · | · | 0.063
CN(C)c1ccc(P(=O)(CC(=O)N/N=C/c2ccc(C#N)cc2)OCCCl)cc1 (centres undefined) | – | – | – | – | – | – | ·
O=C1NC(=S)S/C1=C\c1coc2ccc(O)cc2c1=O | · | · | · | · | · | · | 0.032
Cc1ccc(CSc2nnc(-c3ccc(NS(=O)(=O)c4ccccc4)cc3)o2)cc1 | – | – | – | – | – | – | ·
O=C(CCC1N=C2c3ccccc3N=C(SCc3ccc(Cl)cc3)N2C1=O)NCc1ccco1 (centres undefined) | – | – | – | – | – | -4.15 | 0.0612
Cn1c2c(c(=O)n3ncnc13)CCCC2 | · | · | · | · | · | – | ·
CC(=O)NCCNC(=O)C1CCCCN1S(=O)(=O)c1ccccc1 (centres undefined) | – | – | – | – | – | – | ·
N#C/C(=C/c1ccc(N2CCOCC2)o1)C(=O)Nc1ccccc1 | – | – | – | – | – | · | ·
Clc1ccc(N2CCN(c3nc4nonc4nc3N3CCSCC3)CC2)nc1 | – | – | – | – | – | – | ·
CCc1cc2c(nc1CC)CCN(CC/C(C)=N/OC[C@H]1O[C@H](c3ccccc3)C=C[C@@H]1Oc1ccc(OC)cc1)C2 | – | – | – | – | – | -4.7 | 0.054
O=S(=O)(c1cccc(S(=O)(=O)N2CCCC2)c1)c1cccc(S(=O)(=O)N2CCCC2)c1 | – | – | – | – | – | -5.7 | 0.066
COc1ccc(NC(=O)c2ccc(CNc3c(N4CCCC4)c(=O)c3=O)cc2)cc1Cl | · | · | · | · | · | – | ·
SMILES | Diaph act CS | PMI act | Diaphorase inh | PMI act hi M6P | G6PDH counter | ROMK mod | ROMK hit retest
COc1ccc(C2OC(=O)CC2C(=O)NCc2ccccc2Cl)cc1OC (centres undefined) | – | – | – | – | – | -10 | –
CN1CCN(C2=C(Cl)C(=O)N(C3CCCCC3)C2=O)CC1 | – | – | – | – | – | – | ·
Cc1cc(/C=N/NC(N)=S)c(C)n1-c1ccc(Cl)cc1 | – | – | – | – | – | 1.7 | –
CCN(CC)c1ccc(/C=C2/C(=O)ON=C2C)cc1 | – | – | – | – | – | -5.7 | 0.036
Cc1cc(C(=O)COC(=O)Cc2n[nH]c(=O)c3ccccc23)c(C)n1-c1ccc2c(c1)OCO2 | – | – | – | – | – | · | ·
N#CC1=C(N)Oc2cc3ccccc3cc2C1c1cccnc1 (centres undefined) | – | – | – | – | – | · | ·
S=c1[nH]nc(-c2ccncc2)n1CC1CCCO1 (centres undefined) | – | – | – | – | – | · | ·
CCc1cc(OCCCCNCc2ccccc2)ccc1Cl | – | – | – | – | – | -3.61 | 0.0543
CC/C(=N\Nc1ccccc1[N+](=O)[O-])c1ccc(O)cc1 | – | – | – | – | – | – | ·
Oc1c(C=C2N=c3ccccc3=N2)sc(=S)n1C1CCCCC1 | – | – | – | – | – | · | ?
COCCNC(=O)C1CCCN(c2ncccn2)C1 (centres undefined) | – | – | – | – | – | · | ·
CC(=O)CC1=NC(C)(C)Cc2ccccc21 | – | – | – | – | – | – | ·
O=[N+]([O-])c1ccc(/C=N/Nc2nc(N3CCOCC3)nc(N3CCOCC3)n2)cc1 | – | – | – | – | – | – | ·
CCCOc1ccc(C(=O)Nc2nc(C)c(Cc3ccc4c(c3)OCO4)s2)cc1 | – | – | – | – | – | – | ·
CC(C)c1ccc(Nc2c([N+](=O)[O-])c(=O)n(C)c3ccccc23)cc1 | · | · | · | · | · | – | ·
S=C(Nc1ccc(Br)cc1Cl)NN1CCOCC1 | – | – | – | – | – | – | ·
O=C(NCc1ccccc1)c1onc(CSc2ccccc2)c1C(=O)NCC1CC1 | · | · | · | · | · | · | –
C=C(C)c1cccc(C(C)(C)NC(=O)N(C)C2CCN(C)CC2)c1 | – | – | – | – | – | – | ·
CCOC(=O)C1CCCN(C(=O)c2cnn3c(C(F)F)cc(-c4ccc(C)cc4)nc23)C1 (centres undefined) | – | – | – | – | – | · | –
c1ccc2sc(N3CCCN(Cc4nc(-c5cnccn5)no4)CC3)nc2c1 | – | – | – | – | – | – | ·
CCOC(=O)C1CCCCN1Cc1cn[nH]c1-c1ccc(F)cc1F (centres undefined) | – | – | – | – | – | – | ·
Clc1ccc(C2=C3CCCCn4c(-c5ccccc5)c[n+](c43)C2)cc1 | – | – | – | – | – | · | 0.064
COc1coc(C(O)CN)cc1=O (centres undefined) | – | – | – | – | – | – | ·
CCOc1cc2c3c(c1)C(C)=CC(C)(C)N3C(=O)C2=O | – | – | – | – | – | 3.2 | –
CN(C)/C=N/c1ncc(C(=O)OC(C)(C)C)s1 | – | – | – | – | – | – | ·
COC(=O)c1cccc(C(=O)Nc2cnc3ccccc3c2)n1 | – | – | – | – | – | · | 0.05
CCCCN1C(=O)C2C(c3ccc(OC)cc3O)NC(CC(C)C)(C(=O)O)C2C1=O (centres undefined) | – | – | – | – | – | · | –
CCOc1ncccc1C(=O)N1CCN(c2cc(Cl)ccc2C)CC1 | – | – | – | – | – | 3.28 | –
